Source: ChEMBL document CHEMBL4011639, “Discovery of Novel Nucleotide Prodrugs with Improved Potency Against HCV Variants Carrying NS5B S282T Mutation” (J Med Chem, 2017)

Columns and labels:
Mus musculus [1] = assay: Subacute toxicity in ICR mouse assessed as effect on glomerulus at 100 to 1000 mg/kg, administered once a day via oral gavage for 14 days by hematoxylin/eosin-staining based microscopic analysis; type: organism-based; settings: in vivo, 336 h
How it was run: (§1)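 Same 14-day daily oral gavage design as the subacute study (ICR mice, 5 per sex per group, 100/500/1000 mg/kg or vehicle). Liver and kidney taken after anesthesia on day 15, processed routinely, cut as 5 μm paraffin sections, stained with hematoxylin and eosin and examined microscopically.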

Canis familiaris = assay: Toxicity in Beagle dog at 150 mg/kg, administered via oral gavage measured up to 24 hrs post dose; type: organism-based, Canis lupus familiaris; settings: in vivo
How it was run: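 Six Beagle dogs (three male, three female) given one oral gavage dose of 150 mg/kg in 20% w/v hydroxypropyl-β-cyclodextrin in water. Animals watched for clinical symptoms and adverse events while plasma was sampled over 24 h.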

Mus musculus [2] = assay: Acute toxicity in ICR mouse assessed as mortality at 150 to 1800 mg/kg, administered via oral gavage measured once a day over 14 days; type: organism-based; settings: in vivo, 336 h
How it was run: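 ICR mice, 22−25 g, 5 per sex per group. Single oral gavage at 150, 500, 1200 or 1800 mg/kg in vehicle of 30% PEG400/30% Tween 20/20% corn oil/20% water, with a vehicle control. Mortality, morbidity, clinical signs and body weight change recorded once daily for 14 days.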

UMP-CMP kinase = target: T1, UMP-CMP kinase (Homo sapiens, UniProt P30085); assay: Drug metabolism in human HuH7 cells assessed as UMP-CMP kinase-mediated ((2R,3R,4R,5R)-5-(4-amino-2-oxopyrimidin-1(2H)-yl)-4-fluoro-3-hydroxy-4-methyltetrahydrofuran-2-yl)methyl dihydrogen phosphate metabolite formation at 50 uM after 48 hrs by LC/MS/MS analysis; type: ADME, cell-based
T1 sequence (P30085 whole entry): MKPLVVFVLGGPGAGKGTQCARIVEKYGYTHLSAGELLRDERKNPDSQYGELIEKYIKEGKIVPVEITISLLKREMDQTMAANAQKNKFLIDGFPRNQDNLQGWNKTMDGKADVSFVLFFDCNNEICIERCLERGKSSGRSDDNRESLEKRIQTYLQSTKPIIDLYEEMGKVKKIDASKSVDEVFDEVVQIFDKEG
How it was run: (§2)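 Huh-7 cells plated at 0.35 million/mL in DMEM with 10% FBS (about 1 million per well at dosing) and grown 18 h. At each time point cells were washed with cold saline and lysed in methanol with internal standard. Semiquantified by LC/MS/MS MRM as Δ mean peak-area ratio relative to t0.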

Mus musculus [3] = assay: Subacute toxicity in ICR mouse assessed as effect on tubules at 100 to 1000 mg/kg, administered once a day via oral gavage for 14 days by hematoxylin/eosin-staining based microscopic analysis; type: organism-based; settings: in vivo, 336 h; how it was run: as §1
[4] = Inhibition of wild type NS5B in HCV genotype 1b replicon expressed in human HuH7 cells after 72 hrs by bright Glo-luciferase reporter gene assay; type: cell-based, Hepatitis C virus subtype 1b; settings: Hepatitis C virus, Huh-7, 72 h
How it was run: (§3)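 Huh7 cells carrying HCV genotype 1b replicon, 8000 per well, in duplicate 3-fold dilution series with 0.5% DMSO final; 72 h at 37 °C, 5% CO2. Viability read by Cell Titer-Fluor fluorescence after 5 min; replicon inhibition read by Bright-Glo luciferase luminescence in the same wells. EC50 and CC50 come from curve fitting.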

[5] = Drug metabolism in human HuH7 cells assessed as carboxylesterase-mediated (S)-2-((S)-(((2R,3R,4R,5R)-5-(4-amino-2-oxopyrimidin-1(2H)-yl)-4-fluoro-3-hydroxy-4-methyltetrahydrofuran-2-yl)methoxy)(hydroxy)phosphoryloxy)propanoic acid metabolite formation at 50 uM after 48 hrs by LC/MS/MS analysis; type: ADME, cell-based; how it was run: as §2
[6] = Acute toxicity in ICR mouse administered as a single dose via oral gavage and observed over 14 days; settings: in vivo
[7] = Cmax in Beagle dog at 150 mg/kg, administered via oral gavage measured up to 24 hrs post dose by LC/MS/MS analysis; type: ADME, organism-based, Canis lupus familiaris; design: dose 150 mg/kg, route oral; settings: in vivo
How it was run: (§4)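 Beagle dogs, 3 per sex, given a single oral gavage dose of 150 mg/kg in 20% w/v hydroxypropyl-β-cyclodextrin in water, 2.5 mL/kg. K2EDTA blood taken by venipuncture at 0.5, 0.75, 1, 2, 4, 6, 8, 12 and 24 h. Plasma extracted with ice-cold acetonitrile, then LC/MS/MS in positive MRM mode with zolpidem as internal standard. Noncompartmental analysis; mean ± SD.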

[8] = Half life in human plasma […] by LC/MS/MS analysis; type: ADME, cell-free
How it was run: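 Pooled human plasma adjusted to pH 7.4 and prewarmed, then spiked to 2 μM final from a 200 μM DMSO working solution, in duplicate. Sampled at 0, 10, 30, 60 and 120 min and quenched with acetonitrile containing tolbutamide and buspirone. LC/MS/MS (MRM) peak area ratios; ke from linear regression of the initial linear phase, t1/2 = ln2/ke.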

Huh-7 = assay: Cytotoxicity against human HuH7 cells assessed as reduction in cell viability up to 100 uM after 72 hrs by Cell Titer-Fluor Cell assay; type: cell-based; settings: huh-7, 72 h; how it was run: as §3
[9] = AUClast in Beagle dog at 150 mg/kg, administered via oral gavage measured up to 24 hrs post dose by LC/MS/MS analysis; type: ADME, organism-based, Canis lupus familiaris; design: dose 150 mg/kg, time < 24 hr, route oral; settings: in vivo; how it was run: as §4
[10] = Half life in Beagle dog at 150 mg/kg, administered via oral gavage measured up to 24 hrs post dose by LC/MS/MS analysis; type: ADME, organism-based, Canis lupus familiaris; settings: in vivo; how it was run: as §4
Liver carboxylesterase 1 = target: T2, Liver carboxylesterase 1 (Homo sapiens, UniProt P23141); assay: Drug metabolism in human HuH7 cells assessed as carboxylesterase 1-mediated (S)-2-((R)-(((2R,3R,4R,5R)-5-(4-butyramido-2-oxopyrimidin-1(2H)-yl)-4-fluoro-3-hydroxy-4-methyltetrahydrofuran-2-yl)methoxy)(hydroxy)phosphorylamino)propanoic acid metabolite formation at 50 uM after 24 hrs by LC/MS/MS analysis; type: ADME, cell-based; how it was run: as §2
T2 sequence (P23141 whole entry): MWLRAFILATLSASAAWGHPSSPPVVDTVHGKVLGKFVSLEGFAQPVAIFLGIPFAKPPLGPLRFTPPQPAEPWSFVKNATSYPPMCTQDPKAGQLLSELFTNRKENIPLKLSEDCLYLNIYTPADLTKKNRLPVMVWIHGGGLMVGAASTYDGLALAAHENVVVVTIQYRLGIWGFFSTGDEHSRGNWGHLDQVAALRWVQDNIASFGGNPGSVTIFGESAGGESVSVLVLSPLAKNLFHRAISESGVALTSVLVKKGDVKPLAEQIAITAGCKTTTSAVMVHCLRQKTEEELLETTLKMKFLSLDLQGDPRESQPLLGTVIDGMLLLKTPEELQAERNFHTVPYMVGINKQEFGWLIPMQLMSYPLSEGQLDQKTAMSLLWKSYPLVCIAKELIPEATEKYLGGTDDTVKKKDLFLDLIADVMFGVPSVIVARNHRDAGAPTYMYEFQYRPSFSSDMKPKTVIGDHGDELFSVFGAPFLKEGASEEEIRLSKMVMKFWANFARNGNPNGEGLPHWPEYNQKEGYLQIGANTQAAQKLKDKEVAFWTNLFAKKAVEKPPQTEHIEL

With `CCCC(=O)Nc1ccn([C@@H]2O[C@H](CO[P@@](=O)(N[C@@H](C)C(=O)OC(C)C)Oc3ccccc3)[C@@H](O)[C@@]2(C)F)c(=O)n1` the Activity (Mus musculus [1]) was “Non-Toxic”, the Activity (Canis familiaris) was “Non-Toxic” and the Activity (Mus musculus [2]) was “Non-Toxic”. For the same compound, the Drug metabolism (UMP-CMP kinase) was “Metabolite_Detected”, the Activity (Mus musculus [3]) was “Non-Toxic” and the EC50 [4] was 240 nM. The Drug metabolism [5] was “Metabolite_Detected”, the NOAEL at 336 h [6] was over 1800 mg/kg and the Cmax [7] was 51.3 ng/mL. For the same compound, the half-life [8] was over 3.85 h, the Activity (Huh-7) was “Non-Toxic” and the AUC(0-t) at 24 h [9] was 248 ng·h/mL. For the same compound, the half-life [10] was 14.2 h and the Drug metabolism (Liver carboxylesterase 1) was “Metabolite_Detected”.
